This note sets out measurements from ChEMBL document CHEMBL1629641, “An important site in PBP2x of penicillin-resistant clinical isolates of Streptococcus pneumoniae: mutational analysis of Thr338” (2009).

≈ marks a conversion by molar mass, not a printed value.

Holding throughout (settings): R6, 48 h
Test [1] deals with Streptococcus pneumoniae. In words: Antimicrobial activity against Streptococcus pneumoniae R6 after 48 hrs by agar dilution method. It is filed as functional. The essentials:
(§1)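 Agar dilution on blood agar plates (D-agar with 3% defibrinated sheep blood), natural atmosphere, inoculated with cells from exponentially growing cultures in C-medium with 0.2% yeast extract grown at 37°C without aeration; narrow range of antibiotic concentrations to detect subtle susceptibility differences; MIC read after 48 h at 37°C.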
On the technique in general: Agar dilution tests growth on a series of plates holding different concentrations.

Test [2] relates to Streptococcus pneumoniae. In words: Antimicrobial activity against Streptococcus pneumoniae R6 harboring PBP2x T338A mutant gene after 48 hrs by agar dilution method. The format is functional. The essentials: as §1
Test [3] deals with Streptococcus pneumoniae. Put plainly: Antimicrobial activity against Streptococcus pneumoniae R6 harboring PBP2x T338P mutant gene after 48 hrs by agar dilution method. The format is functional. The essentials: as §1
Test [4] relates to Streptococcus pneumoniae. In words: Antimicrobial activity against Streptococcus pneumoniae R6 harboring PBP2x T338G mutant gene after 48 hrs by agar dilution method. It is filed as functional. In outline:
as §1

The subject of test [5] is Streptococcus pneumoniae. In words: Antimicrobial activity against Streptococcus pneumoniae R6 harboring PBP2x2349 mutant gene after 48 hrs by agar dilution method. The format is functional. The essentials: as §1
Test [6] relates to Streptococcus pneumoniae. Put plainly: Antimicrobial activity against Streptococcus pneumoniae R6 harboring PBP2x2349 and PBP1a2349 mutant gene after 48 hrs by agar dilution method. The format is functional. In outline: as §1
Test [7] relates to Streptococcus pneumoniae. Put plainly: Antimicrobial activity against streptomycin-resistant Streptococcus pneumoniae R6 harboring PBP2x T338G and PBP1a2349 mutant gene after 48 hrs by agar dilution method. It is filed as functional. In outline: as §1
Test [8] has as its system Streptococcus pneumoniae. Put plainly: Antimicrobial activity against streptomycin- resistant Streptococcus pneumoniae R6 harboring PBP2x2349 mutant gene and Janus disruption at PBP1a after 48 hrs by agar dilution method. The format is functional. In outline:
as §1

For test [9], the system named is Streptococcus pneumoniae. Put plainly: Antimicrobial activity against streptomycin-resistant Streptococcus pneumoniae R6 harboring PBP2x T338G mutant gene and Janus disruption at PBP1a after 48 hrs by agar dilution method. It is filed as functional. In outline:
as §1

Test [10] relates to Streptococcus pneumoniae. Put plainly: Antimicrobial activity against Streptococcus pneumoniae R6 harboring wild type PBP2x, disruption in PBP1a and aad9 disruption in CiaR gene after 48 hrs by agar dilution method. It is filed as functional. In outline: as §1
In test [11] the test system is Streptococcus pneumoniae. In words: Antimicrobial activity against Streptococcus pneumoniae R6 harboring PBP2x T338A mutant gene, disruption at PBP1a and aad9 disruption in CiaR gene after 48 hrs by agar dilution method. It is filed as functional. In outline:
as §1

Test [12] relates to Streptococcus pneumoniae. Put plainly: Antimicrobial activity against Streptococcus pneumoniae R6 harboring PBP2x T338P mutant gene, disruption at PBP1a and aad9 disruption in CiaR gene after 48 hrs by agar dilution method. The format is functional. The essentials:
as §1

Test [13] has as its system Streptococcus pneumoniae. In words: Antimicrobial activity against Streptococcus pneumoniae R6 harboring PBP2x T338G mutant gene, disruption at PBP1a and aad9 disruption in CiaR gene after 48 hrs by agar dilution method. The format is functional. In outline: as §1
Test [14] deals with Streptococcus pneumoniae. In words: Antimicrobial activity against Streptococcus pneumoniae R6 harboring PBP2x T338G mutant gene, disruption at PBP1a and aad9 disruption in CiaR gene after 48 hrs by agar dilution method.

On to `CO/N=C(\C(=O)N[C@@H]1C(=O)N2C(C(=O)O)=C(COC(C)=O)CS[C@H]12)c1csc(N)n1` [CEFOTAXIME], for which the minimum inhibitory concentration (MIC) (in general, the smallest concentration in the dilution series that meets the test's criterion for growth inhibition) was found to be 0.02 mg/L (≈ 0.0439 µM) in test [1]; 0.035 mg/L (≈ 0.0768 µM) in [2]; 0.04 mg/L (≈ 0.0878 µM) in [3]; 0.045 mg/L (≈ 0.0988 µM) in test [4]; 0.3 mg/L (≈ 0.659 µM) in [5]; 1 mg/L (≈ 2.2 µM) in [6]. For the same compound, the MIC in test [7] worked out at 0.03 mg/L (≈ 0.0659 µM); in [8], 0.2 mg/L (≈ 0.439 µM); in test [9], 0.03 mg/L (≈ 0.0659 µM); in [10], 0.025 mg/L (≈ 0.0549 µM); in [11], 0.045 mg/L (≈ 0.0988 µM); in test [12] it was 0.045 mg/L (≈ 0.0988 µM). The compound further showed a minimal inhibitory concentration (MIC) in test [13] of 0.055 mg/L (≈ 0.121 µM).

With `Cc1onc(-c2ccccc2)c1C(=O)N[C@@H]1C(=O)N2[C@@H]1SC(C)(C)[C@@H]2C(=O)O` [OXACILLIN], the minimum inhibitory concentration (MIC) in [1] stood at 0.08 mg/L (≈ 0.199 µM); in test [2] it was 0.18 mg/L (≈ 0.448 µM); in [3] it was 0.23 mg/L (≈ 0.573 µM); in test [4] it was 0.25 mg/L (≈ 0.623 µM); in test [5], 1 mg/L (≈ 2.49 µM); in [6] it was 0.85 mg/L (≈ 2.12 µM). Further, the MIC in test [7] amounted to 0.16 mg/L (≈ 0.399 µM); in test [8], 0.95 mg/L (≈ 2.37 µM); in [9], 0.21 mg/L (≈ 0.523 µM); in test [10] it was 0.08 mg/L (≈ 0.199 µM); in test [11], 0.2 mg/L (≈ 0.498 µM); in [12] it was 0.24 mg/L (≈ 0.598 µM). The minimal inhibitory concentration (MIC) in [13] turned out to be 0.25 mg/L (≈ 0.623 µM).

Regarding `CC1(C)S[C@@H]2[C@H](NC(=O)Cc3ccccc3)C(=O)N2[C@H]1C(=O)O` [PENICILLIN G], the minimum inhibitory concentration (MIC) turned out to be 0.02 mg/L (≈ 0.0598 µM) in test [1]; 0.03 mg/L (≈ 0.0897 µM) in test [2]; 0.03 mg/L (≈ 0.0897 µM) in test [3]; 0.03 mg/L (≈ 0.0897 µM) in test [4]; 0.04 mg/L (≈ 0.12 µM) in test [5]; 0.035 mg/L (≈ 0.105 µM) in [6]. Besides, the minimum inhibitory concentration (MIC) in [7] came to 0.02 mg/L (≈ 0.0598 µM); in test [8], 0.04 mg/L (≈ 0.12 µM); in [9], 0.02 mg/L (≈ 0.0598 µM); in [10] it was 0.02 mg/L (≈ 0.0598 µM); in test [11], 0.04 mg/L (≈ 0.12 µM); in test [13], 0.025 mg/L (≈ 0.0748 µM). This compound also yielded a minimum inhibitory concentration (MIC) in test [14] of 0.025 mg/L (≈ 0.0748 µM).

On to `CCN1CCN(C(=O)N[C@@H](C(=O)N[C@@H]2C(=O)N3[C@@H]2SC(C)(C)[C@@H]3C(=O)O)c2ccccc2)C(=O)C1=O` [PIPERACILLIN], for which the MIC worked out at 0.04 mg/L (≈ 0.0773 µM) in test [1]; 0.09 mg/L (≈ 0.174 µM) in [2]; 0.06 mg/L (≈ 0.116 µM) in [3]; 0.1 mg/L (≈ 0.193 µM) in test [4]; 0.12 mg/L (≈ 0.232 µM) in [5]; 0.11 mg/L (≈ 0.213 µM) in test [6]. Besides, the MIC in test [7] was determined as 0.06 mg/L (≈ 0.116 µM); in test [8] it was 0.12 mg/L (≈ 0.232 µM); in [9] it was 0.09 mg/L (≈ 0.174 µM); in test [10], 0.06 mg/L (≈ 0.116 µM); in test [11], 0.11 mg/L (≈ 0.213 µM); in [12] it was 0.06 mg/L (≈ 0.116 µM). The same compound had a minimal inhibitory concentration (MIC) in test [13] of 0.08 mg/L (≈ 0.155 µM).
